Active and inactive are the calls of the source. The calls are words filed in the database; no cut-off is given here.
Assays:
[1] = system: HeLa; assay: Induction of apoptosis in human HeLa cells assessed as chromatin condensation after 24 hrs by AO/EB staining-based fluorescent microscopic analysis; assay type: functional, cell-based
Procedure, shortened: (§1)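 HeLa monolayers were grown in 24-well plates and exposed for 24 h at 0, 5, 10, 20 and 40 µM. Cells were stained 10 min with AO/EB dye mix (100 µg/mL each) and washed with PBS. Morphology was then viewed by fluorescence microscopy: chromatin condensation, nuclear fragmentation, and membrane integrity.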

[2] = system: HeLa; assay: Induction of apoptosis in human HeLa cells assessed as nuclear fragmentation after 24 hrs by AO/EB staining-based fluorescent microscopic analysis; assay type: functional, cell-based; procedure, shortened: as §1
[3] = system: HeLa; assay: Antiproliferative activity against human HeLa cells after 44 hrs by MTT assay; assay type: functional, cell-based
Procedure, shortened: (§2)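 HeLa, A549, SGC-7901 and MCF-7 cells seeded at 5 × 10^4 per well in DMEM at 37 °C, 5% CO2, incubated overnight. Cells were then treated at […], with 0.5% DMSO as control. MTT added for 4 h at 37 °C, formazan dissolved in DMSO, absorbance read at 570 nm. Inhibition % = (1 − Atreatment/Acontrol) × 100. Triplicate wells, each experiment repeated at least three times.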

[4] = (§3) Antiproliferative activity against human SGC7901 cells after 44 hrs by MTT assay; assay type: functional, cell-based; conditions: SGC-7901, 44 h; procedure, shortened: as §2
[5] = system: SGC-7901; assay: as §3; assay type: functional, cell-based; procedure, shortened: as §2
[6] = system: MCF7; assay: Antiproliferative activity against human MCF7 cells after 44 hrs by MTT assay; assay type: functional, cell-based; conditions: for IC50: MCF7, 44 h; procedure, shortened: as §2
[7] = system: A549; assay: Antiproliferative activity against human A549 cells after 44 hrs by MTT assay; assay type: functional, cell-based; conditions: for IC50: A549, 44 h; procedure, shortened: as §2
[8] = organism: Homo sapiens; assay: Stabilization of HTG21 G-quadruplex DNA at 2.5 to 15 uM by PCR-stop assay
Procedure, shortened: (§4)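 PCR-stop on forward primer HTG21 or mutant HTG21mu with reverse primer RevHTG21, each primer 0.4 µM. Mixes contained 0.2 mM dNTP and 1.5 U Taq in 1× Thermopol buffer (20 mM Tris–HCl, 10 mM KCl, 10 mM (NH4)2SO4, 2 mM MgSO4, 0.1% Triton X-100, pH 8.8). Ligand was tested at 0–15 µM. Products were resolved by electrophoresis and imaged under UV.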

[9] = system: HeLa; assay: Induction of apoptosis in human HeLa cells assessed as early apoptotic cells at 40 uM after 24 hrs by annexin V-FITC/propidium iodide staining-based flow cytometric analysis (reference value: 0.11%); assay type: functional
Procedure, shortened: (§5)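 HeLa cells were seeded at 3 × 10^5 per well in DMEM at 37 °C, 5% CO2, and treated with 0, 10, 20 or 40 µM for 24 h. Cells were trypsinized, washed in cold PBS, resuspended in binding buffer, and stained with Annexin V-FITC plus PI for 20 min in the dark. Flow cytometry quadrants defined early (Annexin+/PI−) and late (Annexin+/PI+) apoptotic cells.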

[10] = system: HeLa; assay: Induction of apoptosis in human HeLa cells assessed as early apoptotic cells at 10 uM after 24 hrs by annexin V-FITC/propidium iodide staining-based flow cytometric analysis (reference value: 0.11%); assay type: functional; procedure, shortened: as §5
[11] = organism: Homo sapiens; assay: Binding affinity to HTG21 G-quadruplex DNA at 5 uM by fluorescence emission spectroscopic analysis
Procedure, shortened: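 Fluorescence emission titration with ligand fixed at […] and annealed HTG21 varied up to […]. Buffer was Tris–HCl 10 mM, pH 7.4, containing KCl or NaCl. Quenching was plotted as F0/F versus [HTG21]/[compound] and fitted.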

[12] = system: HeLa; assay: Induction of apoptosis in human HeLa cells assessed as increase in apoptotic ratio after 24 hrs by annexin V-FITC/propidium iodide staining-based flow cytometric analysis; assay type: functional, cell-based; procedure, shortened: as §5
[13] = organism: Homo sapiens; assay: Binding affinity to HTG21 G-quadruplex DNA assessed as transition temperature using Na+ buffer at 1:1 compound to DNA ratio by CD spectrometric analysis (reference value: 55.1 degC)
Procedure, shortened: (§6)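 CD melting of HTG21 at 5 µM with ligand at 5 µM (1:1). Buffer was Tris–HCl 10 mM, pH 7.4, containing KCl or NaCl. Signal was monitored at 295 nm and curves were normalized to obtain the melting temperature. HTG21 was pre-annealed at 95 °C for 5 min, cooled slowly, and held at 4 °C overnight.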

[14] = system: HeLa; assay: Induction of apoptosis in human HeLa cells assessed as late apoptotic cells at 20 uM after 24 hrs by annexin V-FITC/propidium iodide staining-based flow cytometric analysis (reference value: 0.36%); assay type: functional; procedure, shortened: as §5
[15] = system: HeLa; assay: Induction of apoptosis in human HeLa cells assessed as late apoptotic cells at 40 uM after 24 hrs by annexin V-FITC/propidium iodide staining-based flow cytometric analysis (reference value: 0.36%); assay type: functional; procedure, shortened: as §5
[16] = organism: Homo sapiens; assay: Binding affinity to HTG21 G-quadruplex DNA assessed as hypochromicity by electronic absorption spectroscopic analysis
Procedure, shortened: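 Absorption titration with ligand fixed at […] and HTG21 added at […], in Tris–HCl 10 mM, pH 7.4, containing KCl or NaCl. HTG21 was annealed at 95 °C for 5 min, cooled slowly, and held at 4 °C overnight. Absorbance decrease was followed. Binding constant was taken from a plot of [DNA]/(εa−εf) versus [DNA].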

[17] = organism: Homo sapiens; assay: Binding affinity to HTG21 G-quadruplex DNA assessed as transition temperature using K+ buffer at 1:1 compound to DNA ratio by CD spectrometric analysis (reference value: 64.6 degC); procedure, shortened: as §6
[18] = system: HeLa; assay: Induction of apoptosis in human HeLa cells assessed as late apoptotic cells at 10 uM after 24 hrs by annexin V-FITC/propidium iodide staining-based flow cytometric analysis (reference value: 0.36%); assay type: functional; procedure, shortened: as §5
[19] = system: HeLa; assay: Induction of apoptosis in human HeLa cells assessed as early apoptotic cells at 20 uM after 24 hrs by annexin V-FITC/propidium iodide staining-based flow cytometric analysis (reference value: 0.11%); assay type: functional; procedure, shortened: as §5
[20] = system: Calf thymus DNA; assay: Binding affinity to calf thymus DNA assessed as hypochromicity by electronic absorption spectroscopic analysis; assay type: nucleic-acid assay; conditions: Bos taurus
[21] = organism: Homo sapiens; assay: Binding affinity to HT6 G-quadruplex DNA at 0.5 to 1 compound to DNA ratio by NMR spectroscopic analysis
Procedure, shortened: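 1H NMR at 25 °C on d(TTAGGG) 0.2 mM in 90% H2O/10% D2O with 150 mM KCl and 25 mM potassium phosphate, pH 7.0. Compound/quadruplex ratios were 0, 0.5 and 1. Watergate water suppression was used, and imino proton signals were monitored. Oligonucleotide was HPLC-purified.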

[22] = system: Calf thymus DNA; assay: Binding affinity to calf thymus DNA at 5 uM by fluorescence emission spectroscopic analysis; assay type: nucleic-acid assay; conditions: Bos taurus
[23] = organism: Homo sapiens; assay: Stabilization of HTG21mu G-quadruplex DNA at 15 uM by PCR-stop assay; procedure, shortened: as §4

Row | IC50 [3] [µM] | IC50 [6] [µM] | IC50 [7] [µM] | Structure (SMILES) | Activity [1] | Activity [2] | Activity [3] | IC50 [4] [µM] | Activity [5] | Activity [6] | Activity [7] | also measured
1 | > 100 | > 100 | 80.5 | O=C(CN1CCOCC1)Nc1ccc2oc3ccc(NC(=O)CN4CCOCC4)cc3c(=O)c2c1 | Dose-dependent effect | Dose-dependent effect | Dose-dependent effect | 84.9 | Dose-dependent effect | Dose-dependent effect | Dose-dependent effect | 
2 | 13.2 | 23 | 18.7 | CN(C)CC(=O)Nc1ccc2oc3ccc(NC(=O)CN(C)C)cc3c(=O)c2c1 | Dose-dependent effect | Dose-dependent effect | Dose-dependent effect | 17.3 | Dose-dependent effect | Dose-dependent effect | Dose-dependent effect | Activity [8]: Active; Activity [9]: 32.07%; Activity [10]: 12.36%; Activity [11]: Active; Activity [12]: Dose-dependent effect; T [13]: 60.8 °C; Activity [14]: 18.24%; Activity [15]: 60.78%; Kb [16]: 2.89 ×10⁴ /M; T [17]: 70.3 °C; Activity [18]: 9.45%; Activity [19]: 22.69%; Kb [20]: 0.46 ×10⁴ /M; Activity [21]: Active; Activity [22]: inactive; Activity [23]: inactive
3 | 48.2 | 34.9 | 21.5 | O=C(CN1CCCC1)Nc1ccc2oc3ccc(NC(=O)CN4CCCC4)cc3c(=O)c2c1 | Dose-dependent effect | Dose-dependent effect | Dose-dependent effect | 35.9 | Dose-dependent effect | Dose-dependent effect | Dose-dependent effect | 
4 | 20.4 | 26.6 | 19.9 | CCN(CC)CC(=O)Nc1ccc2oc3ccc(NC(=O)CN(CC)CC)cc3c(=O)c2c1 | Dose-dependent effect | Dose-dependent effect | Dose-dependent effect | 32.2 | Dose-dependent effect | Dose-dependent effect | Dose-dependent effect | 
5 | > 100 | 83.9 | > 100 | O=C(CN1CCCCC1)Nc1ccc2oc3ccc(NC(=O)CN4CCCCC4)cc3c(=O)c2c1 | Dose-dependent effect | Dose-dependent effect | Dose-dependent effect | 86.7 | Dose-dependent effect | Dose-dependent effect | Dose-dependent effect | 

From ChEMBL document CHEMBL3745598, “Synthesis and biological evaluation of disubstituted amidoxanthones as potential telomeric G-quadruplex DNA-binding and apoptosis-inducing agents” (Bioorg Med Chem, 2016)
